Screens: PubChem, Broad Institute
T cruzi repl: inhibitors of intracellular T. cruzi growth, primary screen, luminescence, NIH3T3 host cells. inhibition, % (test concentration not listed). T. cruzi beta-gal in NIH3T3, 90 h. AID 1885, 2009. 1.4% of 300,000 active;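 active = mean inhibition across valid replicates above about 55%, limit read from the data; inconclusive = mean below that limit but half or more replicates reach it; inactive = mean below it, under half of replicates reach it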;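 also: signal also drops with host cell toxicity which is not excluded here; 0% = plate median of DMSO wells and 100% = zero luminescence signal; higher percent means less beta-gal luminescence so fewer parasites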
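System: NIH/3T3 fibroblasts plus reporter T. cruzi. Medium: DMEM plus 2% FBS. Probe or stimulus: 5000 reporter trypomastigotes per well. Compound: single 50 nL compound addition per well in DMSO. Incubation: co-culture of at least 90 h after 3 h attachment. Detection: GalScreen β-gal luminescence, detergent lysis, 60 min. Evaluation: parasite load inhibition, %.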
HSF-1 act: HSF-1 activators, primary screen, NIH3T3-HGL cells, MG132 stress, luminescence, single point; NIH3T3-HGL HSF-1 luciferase reporter, 8 h; 100% = twice DMSO control signal; 1.7% of 300,000 active; activation, % at 9 µM;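 active = mean replicate activation of at least 50% with a set share of replicates each reaching 50%; inconclusive = only one of those two conditions met; inactive = mean below 50% and too few replicates reaching it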;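 also: 0% = median of the neutral control wells and 100% = twice that signal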
HSF1 inh: HSF1 inhibitors in luciferase reporter cells, primary screen, cell-based, NIH3T3, luminescence | activity change, negative = inhibition, % at 7.5 µM (by protocol) | AID 2098, 2009 | 0.77% of 300,000 active | NIH3T3-HGL HSE-luciferase, MG132-induced, luminescence 8 h; stronger effect = lower value;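 active = more than half of replicate wells show activity change below -50%, luminescence cut by over half; inconclusive = some wells, but at most half, below -50%; inactive = no replicate well below -50%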;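 also: luciferase reports HSF-1 transcriptional activity via heat shock element; 0% = median of DMSO wells and -100% = zero luminescence signal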
HIF activator: HIF pathway transcriptional activators, primary screen, cell-based, U2OS HRE-luciferase, luminescence; 0.32% of 300,000 active; AID 1910, 2009; activation, % at 7.5 µM (by protocol); U2OS HRE-luciferase reporter; normalized: DMSO 0%, desferrioxamine 100%;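 active = mean activation of at least 10% of the iron chelator positive control signal, with at least half of replicates also reaching 10%; inconclusive = mean and replicate majority disagree about reaching 10%; inactive = mean and most replicates under 10%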
Calb FLC: C. albicans growth inhibition with fluconazole, primary screen, CaCi-2 strain, Alamar Blue fluorescence; C. albicans CaCi-2 + fluconazole, 48 h; 0.57% of 300,000 active; AID 1979, 2009; growth inhibition, % (concentration not given with the values);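 active = growth inhibition above about 58% in most replicates, limit read from the data, passing the limit was not always enough; inconclusive = exactly half the replicates above a set limit; inactive = most replicates below a set limit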;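 also: all wells also contain fluconazole at 8 µg/ml as a sub-toxic cotreatment; 0% = median of DMSO wells and 100% = median of geldanamycin control wells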
* = called active by the depositor; u = inconclusive; x = no result shown. A selection: hits, their analogues and other compounds. The true share with any hit is near 4.4%.

SMILES	T cruzi repl	HSF-1 act	HSF1 inh	HIF activator	Calb FLC
CCOC(=O)c1cnn(-c2ccccc2)c1N	-37	7	2	1	-12
Nc1nonc1-n1nnc(C(=O)N/N=C/c2cccnc2)c1CSC1=NCCS1	-37	96*	50	0	7
COCCNC(=O)C1CC2Cn3c(nc4ccccc43)C2N1C (stereo unspecified)	-4	2	-1	0	26
O=C(Nc1cc(S(=O)(=O)Nc2ccc(Cl)cc2)ccc1O)c1ccc(S(=O)(=O)N2CCCCCC2)cc1	4	-19	3	0	15
Cc1ccc(C(=O)c2ccccc2C(=O)OCC(=O)NCCc2ccc(Cl)cc2Cl)cc1	-1	54*	31	0	1
CC(=O)c1sc(-c2ccc(F)cc2)cc1NS(=O)(=O)c1ccccc1	-31	3	-5	0	11
O=C1c2ccccc2C(Nc2ccc3c(c2)OCCO3)N1Cc1ccc2c(c1)OCO2 (stereo unspecified)	1	-69	-64*	-1	-8
COc1cccc2sc(Nc3nnc(-c4cccs4)o3)nc12	65*	301*	205	5	-7
CC1CC(c2ccccc2)NS(=O)(=O)O1 (stereo unspecified)	-2	-10	-2	1	-2
C/C(CC(=O)Nc1cccc(C(F)(F)F)c1)=N\NC(=O)c1cnccn1	2	21	12	1	-6
COc1ccc([C@H]2/C=C\CN(C(=O)c3ccccc3)[C@@H](C)C(=O)N2Cc2ccc(F)cc2)cc1	3	x	22	0	1
Cc1ccc(N(C(=O)c2csnn2)C(C(=O)NC2CCCCC2)c2cccnc2)c(C)c1 (stereo unspecified)	1	15	-3	0	-9
COc1ccccc1NC(=O)CSc1nnc(COc2ccc(Cl)cc2)n1Cc1ccco1	16	94*	70	0	9
CCc1cc(-c2n[nH]c(C)c2-c2ccccc2Cl)c(O)cc1OC	5	27	-2	2	86*
Cc1ccccc1NC(=O)COC(=O)c1ccc(S(C)(=O)=O)c([N+](=O)[O-])c1	-7	-94	-93*	1	u
COC(=O)c1c(-c2ccccc2)csc1NC(=O)c1ccco1	11	74*	35	3	12
COC(=O)CCn1nc(-c2ccc(C)cc2)c2ccccc2c1=O	16	-9	-3	-1	7
C=CCN(c1ccccc1)S(=O)(=O)c1cccc(C(=O)NC2CCN(Cc3ccccc3)CC2)c1	61*	-14	-2	1	-13
O=C(CCl)Nc1cccn2ncnc12	-3	-6	-4	-2	-5
Cc1ccc(SCCCCN2CCOCC2)cc1	-2	141*	113	-30	-51
CC(C)(C)OC(=O)N/N=C\C=C\c1ccc2c(c1)OCO2	-14	56*	35	1	-8
Cc1c(C(=O)c2no[n+]([O-])c2C(=O)c2cnn(C)c2C)cnn1C	-6	-95	-94*	0	6
O=C(CN(Cc1ccccc1Cl)C(=O)CNS(=O)(=O)c1ccccc1)NCC1CCCO1 (stereo unspecified)	3	2	-2	0	4
CC1CCCCC1NC(=O)/C=C/c1nc2ccccc2s1 (stereo unspecified)	3	36	19	1	28
CN(C)CCCN(C(=O)c1ccc2c(c1)CCCC2)c1nc2c(F)cccc2s1	58*	18	16	2	3
SMILES	T cruzi repl	HSF-1 act	HSF1 inh	HIF activator	Calb FLC
CCOc1ccc(N(CC(=O)Nc2ccccc2OCC)S(=O)(=O)c2c(C)noc2C)cc1	25	-29	-21	1	10
COc1ccc(C(=O)/C=C2/C(=O)Nc3ccccc32)cc1OC	13	243*	181	2	15
CCOc1ccc(C(=O)NCCC(=O)N2CCC3(CC2)NCCc2[nH]cnc23)cc1OCC	2	-2	6	0	-14
CCCN(C(=O)c1ccc(N(C)S(=O)(=O)c2ccc(C)cc2)cc1)C1CCS(=O)(=O)C1 (stereo unspecified)	-5	4	-3	-1	4
NC(=O)c1sc2nc(-c3ccccc3)c3c(c2c1N)CCCC3	3	5	1	2	7
COc1cc(C(=O)Nc2sc(C)c(C)c2C(=O)O)cc(OC)c1OC	-10	-2	-7	165*	-9
CC(C)N(CCn1c(SCC(=O)N2CC(=O)Nc3ccccc32)nc2ccccc2c1=O)C(C)C	69*	-6	4	0	u
Cc1ccc(O)c(NC(=O)c2cc(-c3ccccc3)on2)c1	-2	96*	65	6	-2
Cc1ccc(NC(=S)N2CCCC(c3nc4ccccc4[nH]3)C2)cc1 (stereo unspecified)	-1	22	5	1	-3
O=C(N/N=C/c1ccccc1O)c1ccc2c(c1)OCO2	0	11	25	9.7*	14
C=C(C)C(=O)N1CC2(CC(c3cccc(NC(=O)CCCCC)c3)=NO2)C[C@H]1C(N)=O (stereo partly specified)	6	-5	5	-1	-4
Cc1ccccc1N1C(=O)C2ON(c3ccccc3)C(c3ccco3)C2C1=O (stereo unspecified)	-18	1	1	-1	-5
CC(=O)/C(=C/c1ccc(N(C)C)cc1)C(=O)c1ccccc1	3	81*	42	2	-12
COc1ccc2c(c1)c(C(=O)N/N=C/c1ccccc1Cl)c(C)n2C	11	56*	16	0	2
O=c1c2ccccc2sn1-c1ccc(S(=O)(=O)N2CCCCC2)cc1	43	-1	-7	0	-2
C=CCC1(CC=C)CCCN1C(=O)c1cc(COc2cncc(Cl)c2)on1	28	-8	-7	1	-34
CC(=O)Nc1ccc(N2CCCCC2)c(C(=O)Nc2cccc(C)c2)c1	12	-1	1	0	94*
COc1cccc(/C=N/NC(=O)c2ccc3nc[nH]c3c2)c1O	9	1	-2	0	-3
CCN1CNC(=S)N(CCc2ccccc2)C1	-12	2	5	0	-3
Cc1ccsc1CN(C)C(=O)c1ccc(Oc2ccccc2)cc1	12	-34	-20	2	-1
Cc1cccc(C(=O)NNC(=S)NC(=O)c2cccs2)c1	-7	-41	-27	-1	102*
CC(=O)NC(c1cccs1)c1cc([N+](=O)[O-])c2cccnc2c1O (stereo unspecified)	28	-33	-17	18*	81*
O=C(CCCC(=O)N(c1ccc2c(c1)OCCO2)C(C(=O)NC1CCCCC1)c1ccc(Cl)cc1)Nc1ccccn1 (stereo unspecified)	8	-70	-66*	0	14
COc1cccc(C(=O)Nc2ccc(-c3nnc(-c4ccco4)o3)cc2)c1	4	34	22	1	-3
